A short description of series [1]: Cytotoxicity against mouse BV2 cells assessed as cell viability at 20 uM after 24 hrs by MTT assay relative to control. The format is cell-based, BV-2. The following applies: read-out: Activity. The procedure, abridged:
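BV-2 cells grown in DMEM with 10% heat-inactivated FBS at 37 °C under 5% CO2. Medium switched to 0.5% FBS at 85% confluence before treatment. Viability measured after 24 h compound exposure by colorimetric MTT reduction. Mean ± SD of three individual experiments.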

The subject of series [2] is BV-2. Briefly: Inhibition of LPS-induced COX-2 expression in mouse BV2 cells at 20 uM pretreated for 15 mins followed by LPS-stimulation after 24 hrs by western blot analysis relative to control. Type of series: functional. Summed up: (§1)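 BV-2 cells at 80% confluence, serum-free medium for 24 h. Cells given DMSO or compound, then LPS 150 ng/mL for 24 h. Lysate supernatants run on SDS-PAGE, blotted to PVDF, probed with anti-COX-2 or anti-iNOS and HRP secondary, detected by ECL. Protein levels expressed as fold of control. Mean ± SD of three experiments.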
For orientation: Immunoblotting shows a protein as a band on a membrane.

The test system of series [3] is BV-2. The series can be described thus: Inhibition of LPS-induced iNOS expression in mouse BV2 cells at 20 uM pretreated for 15 mins followed by LPS-stimulation after 24 hrs by western blot analysis relative to control. The format is functional. Summed up: as §1
In series [4] the test system is BV-2. Briefly: Inhibition of LPS-induced iNOS expression in mouse BV2 cells pretreated for 15 mins followed by LPS-stimulation after 24 hrs by western blot analysis. The format is functional, cell-based. Summed up:
(§2)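 Western blot in BV-2 microglia after serum-free conditioning for 24 h. Compound given at 2, 5, 10 and 20 μM, then LPS 150 ng/mL for 24 h. iNOS and COX-2 detected by ECL and expressed relative to control. IC50 calculated from the concentration–response data.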

The subject of series [5] is BV-2. The series can be described thus: Inhibition of LPS-induced nitric oxide production in mouse BV2 cells pretreated for 30 mins followed by LPS-stimulation after 24 hrs by Griess assay. Type of series: functional, cell-based. Summed up:
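BV2 cells seeded at 5 × 10^5 per well for 16 h, then moved to phenol red-free DMEM. Cells pretreated 30 min with vehicle or compound (2, 10, 20, 40 μM), then given LPS 150 ng/mL for 24 h. Supernatant nitrate reduced with nitrate reductase and cofactors for 1 h at RT in the dark. Griess A and B added for 20 min, then A550 read. Nitrite obtained by regression against NaNO2 standards, and IC50 derived. Curcumin used as positive control.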
For orientation: The Griess reaction detects nitrite, a stable product of nitric oxide.

Series [6] has as its system BV-2. The series can be described thus: Inhibition of LPS-induced COX-2 expression in mouse BV2 cells pretreated for 15 mins followed by LPS-stimulation after 24 hrs by western blot analysis. Type of series: functional, cell-based. Summed up:
as §2

The structures appear in SMILES notation.

The term IC50 denotes the concentration at which inhibition is half-maximal. In the case of `C=C(C)[C@@H]1Cc2cc(CO)ccc2O1`, in series [1], the viability at 24 h, 20 µM came out at 85.9%. Also, the results for the “fold change (FC)” value in series [2] and in series [3] were 2.4 and 1.9, respectively. The IC50 was found to be 11.6 µM in series [4], 33.8 µM in series [5] and 12.7 µM in series [6]. Further, the inhibition result in series [4] and in series [6] was “Dose-dependent effect” each time.
In the case of `C=C(C=O)[C@@H]1C[C@@]2(C)C(=CC1=O)CCC[C@@H]2C`, the viability at 24 h, 20 µM in series [1] was 46.1%.
Take `CC1=C2[C@@H](C=C3CCC[C@H](C)[C@@]3(C)[C@H]2O)OC1=O`: the viability at 24 h, 20 µM in series [1] was determined as 90.2%. In addition, the “fold change (FC)” value turned out to be 6.4 in series [2] and 3.2 in series [3].
As to `C=C(C=O)[C@@H]1C[C@@]2(C)C(=C[C@H]1O)CCC[C@@H]2C`, in series [1], the viability at 24 h, 20 µM came to 44.6%.
For the molecule `O=C1C[C@H](O)Cc2cc(O)cc(O)c21`, the results for the “fold change (FC)” value in series [2] and in series [3] were 4.9 and 2.9, respectively.
Take `COc1cc(/C=C/C(=O)CC(=O)/C=C/c2ccc(O)c(OC)c2)ccc1O` [CURCUMIN]: the IC50 in series [5] worked out at 4.5 µM.
Turning to `C=C(C)[C@@H]1Cc2cc(C=O)ccc2O1`, the “fold change (FC)” value is given as 4.2 in series [2] and 3 in series [3].
Take `C=C(CO)C1=C[C@@]2(C)C(=CC1=O)CCC[C@@H]2C`: the viability at 24 h, 20 µM in series [1] is 73.8%. Further, the “fold change (FC)” value in series [2] is reported as 3.7; in series [3], 3.6.
`CCCCCc1cccc(O)c1CO`: the “fold change (FC)” value amounted to 5.6 in series [2] and 3.4 in series [3].
Regarding `CC1=C2[C@@H](C=C3C=CC[C@H](C)[C@@]3(C)[C@H]2O)OC1=O`, the viability at 24 h, 20 µM in series [1] turned out to be 79.3%. In addition, the “fold change (FC)” value in series [2] was 4.9; in series [3], 4.5.
With `CCCCC1OC(=O)c2c(O)cccc21` (configuration not stated), the “fold change (FC)” value in series [2] amounted to 6.5; in series [3] it was 4.3.
With `C=C1CO[C@@H]2C=C3CCC[C@H](C)[C@@]3(C)C[C@@]12O`, in series [1], the viability at 24 h, 20 µM was determined as 87.7%. The “fold change (FC)” value is 2.1 in series [2] and 1.8 in series [3]. In addition, the IC50 in series [4] turned out to be 8.1 µM; in series [5], 21.7 µM; in series [6], 16.6 µM. Besides, the inhibition entry in series [4], in series [5] and in series [6] was “Dose-dependent effect” each time.

Values taken from ChEMBL document CHEMBL4004801, “Bioactive Constituents from the Termite Nest-Derived Medicinal Fungus Xylaria nigripes” (J Nat Prod, 2017).
